Calls of active or inactive are those of the source.
Assays:
Canis familiaris [1] = assay: Antiarrhythmic properties are compared to lidocaine(2) using doses(3 and 6 mg/kg) measures His-Purkinje conduction time(post drug); No effect; type: functional, organism-based; design: dose 6 mg/kg; conditions: Canis lupus familiaris; His-Purkinje system
Outline: (§1)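 Mongrel dogs (about 12–25 kg), 1–4 days after coronary occlusion infarction, under sodium pentobarbital (~30 mg/kg) with 12-lead ECG monitoring. Agents and lidocaine were given iv at 3 and 6 mg/kg. Programmed ventricular stimulation was applied at baseline, about 2–5 min after each dose, and at 30 min. SVT was defined as ≥250 beats/min lasting ≥30 s. Pre means drug-free; post means after dosing.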

Canis familiaris [2] = assay: (§2) Antiarrhythmic properties are compared to lidocaine(2) using doses(3 and 6 mg/kg) measures His-Purkinje conduction time(drug free); No effect; type: functional, organism-based; design: dose 6 mg/kg; conditions: Canis lupus familiaris; His-Purkinje system; outline: as §1
Canis familiaris [3] = assay: Antiarrhythmic properties are compared to lidocaine(2) using doses(3 and 6 mg/kg).Tested for time required for the ventricular myocardium to undergo depolarization and repolarization (drug free); No effect; type: functional, organism-based; design: dose 6 mg/kg; conditions: Canis lupus familiaris; outline: as §1
Canis familiaris [4] = assay: (§3) Antiarrhythmic property A-V nodal conduction time(drug free) is compared to lidocaine(2) using doses(3 and 6 mg/kg); No effect; type: functional, organism-based; design: dose 6 mg/kg; conditions: Canis lupus familiaris; Heart; outline: as §1
Canis familiaris [5] = assay: (§4) Antiarrhythmic property A-V nodal conduction time(post drug) is compared to lidocaine(2) using dose (3 and 6 mg/kg); No effect; type: functional, organism-based; design: dose 6 mg/kg; conditions: Canis lupus familiaris; Heart; outline: as §1
Canis familiaris [6] = assay: Antiarrhythmic properties are compared to lidocaine(2) using doses(3 and 6 mg/kg) ventricular effective refractory period(post drug); No effect; type: functional, organism-based; design: dose 6 mg/kg; conditions: Canis lupus familiaris; Heart; outline: as §1
Canis familiaris [7] = assay: Antiarrhythmic properties are compared to lidocaine(2) using doses(3 and 6 mg/kg). Time required for the ventricular myocardium to undergo depolarization and repolarization ((post drug); No effect; type: functional, organism-based; design: dose 6 mg/kg; conditions: Canis lupus familiaris; outline: as §1
Canis familiaris [8] = assay: Antiarrhythmic properties are compared to lidocaine(2) using doses(3 and 6 mg/kg). Time required for the ventricular myocardium to undergo depolarization and repolarization (drug free); No effect; type: functional, organism-based; design: dose 6 mg/kg; conditions: Canis lupus familiaris; outline: as §1
Canis familiaris [9] = assay: as §2; type: functional, organism-based; design: dose 6 mg/kg; conditions: Canis lupus familiaris; His-Purkinje system; outline: as §1; remark: listed apart in the source
Canis familiaris [10] = assay: Antiarrhythmic properties are compared to lidocaine(2) using doses(3 and 6 mg/kg) ventricular effective refractory period(drug free); No effect; type: functional, organism-based; design: dose 6 mg/kg; conditions: Canis lupus familiaris; Heart; outline: as §1
Canis familiaris [11] = assay: Antiarrhythmic properties are compared to lidocaine(2) using doses(3 and 6 mg/kg). Tested for time required for the ventricular myocardium to undergo depolarization and repolarization ((post drug); No effect; type: functional, organism-based; design: dose 6 mg/kg; conditions: Canis lupus familiaris; outline: as §1
Canis familiaris [12] = assay: Tested for antiarrhythmic property by measuring ability to decrease Mean blood pressure(post drug) is compared to Lidocaine using doses(3 and 6 mg/kg); type: functional, Canis lupus familiaris; outline: as §1
Canis familiaris [13] = assay: Antiarrhythmic property His-Purkinje conduction time(drug free) is compared to lidocaine(2) using doses(3 and 6 mg/kg); No effect; type: functional, organism-based; design: dose 6 mg/kg; conditions: Canis lupus familiaris; His-Purkinje system; outline: as §1
Canis familiaris [14] = assay: Antiarrhythmic property ventricular effective refractory period(drug free) is compared to lidocaine(2) using doses(3 and 6 mg/kg); type: functional, Canis lupus familiaris, Heart; outline: as §1
Canis familiaris [15] = assay: Tested for antiarrhythmic property by measuring ability to decrease heart rate(post drug) is compared to Lidocaine using doses(3 and 6 mg/kg); No effect; type: functional, organism-based; design: dose 6 mg/kg; conditions: Canis lupus familiaris; outline: as §1
Canis familiaris [16] = assay: Antiarrhythmic property is compared to lidocaine(2) using doses(3 and 6 mg/kg). Time required for the ventricular myocardium to undergo depolarization and repolarization ((post drug); No effect; type: functional, organism-based; design: dose 6 mg/kg; conditions: Canis lupus familiaris; outline: as §1
Canis familiaris [17] = assay: Tested for antiarrhythmic property by measuring ability to decrease Mean blood pressure (drug free) is compared to Lidocaine using doses(3 and 6 mg/kg).; type: functional, Canis lupus familiaris; outline: as §1
Canis familiaris [18] = assay: Antiarrhythmic property A-V nodal conduction time(post drug) is compared to lidocaine(2) using doses(3 and 6 mg/kg); No effect; type: functional, organism-based; design: dose 6 mg/kg; conditions: Canis lupus familiaris; Heart; outline: as §1
Canis familiaris [19] = assay: Antiarrhythmic property His-Purkinje conduction time(post drug) is compared to lidocaine(2) using doses(3 and 6 mg/kg); No effect; type: functional, organism-based; design: dose 6 mg/kg; conditions: Canis lupus familiaris; His-Purkinje system; outline: as §1
Canis familiaris [20] = assay: Antiarrhythmic property ventricular effective refractory period(post drug) is compared to lidocaine(2) using doses(3 and 6 mg/kg); type: functional, Canis lupus familiaris, Heart; outline: as §1
Canis familiaris [21] = assay: Antiarrhythmic property is compared to lidocaine(2) using doses(3 and 6 mg/kg). Time required for the ventricular myocardium to undergo depolarization and repolarization (drug free); No effect; type: functional, organism-based; design: dose 6 mg/kg; conditions: Canis lupus familiaris; outline: as §1
Canis familiaris [22] = assay: Tested for antiarrhythmic property by measuring ability to decrease heart rate(drug free) is compared to Lidocaine using doses (3 and 6 mg/kg); No effect; type: functional, organism-based; design: dose 6 mg/kg; conditions: Canis lupus familiaris; outline: as §1
Canis familiaris [23] = assay: Antiarrhythmic property His-Purkinje conduction time(post drug) is compared to lidocaine(2) using dose(3 and 6 mg/kg); No effect; type: functional, organism-based; design: dose 6 mg/kg; conditions: Canis lupus familiaris; His-Purkinje system; outline: as §1
Canis familiaris [24] = assay: Antiarrhythmic property ventricular effective refractory period(post drug) is compared to lidocaine(2) using doses(3 and 6 mg/kg); No effect; type: functional, organism-based; design: dose 6 mg/kg; conditions: Canis lupus familiaris; Heart
Outline: (§5)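 Mongrel dogs (~12–25 kg), 1–4 days after coronary occlusion leaving a surviving epicardial rim, anesthetized with sodium pentobarbital (~30 mg/kg). 12-lead ECG monitored throughout. Agent given iv at 3 and 6 mg/kg. Parameters recorded before (drug free) and after dosing. Programmed electrical stimulation tested SVT inducibility (≥250 beats/min, ≥30 s) at baseline, ~2–5 min after each dose, and at 30 min.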

Canis familiaris [25] = assay: Antiarrhythmic property Heart rate (drug free) is compared to Lidocaine using doses (3 and 6 mg/kg).; type: functional, Canis lupus familiaris; outline: as §5
Canis familiaris [26] = assay: Antiarrhythmic property compared to lidocaine(2) using doses(3 and 6 mg/kg). Time required for the ventricular myocardium to undergo depolarization and repolarization ((post drug); No effect; type: functional, organism-based; design: dose 6 mg/kg; conditions: Canis lupus familiaris; outline: as §1
Canis familiaris [27] = assay: as §3; type: functional, organism-based; design: dose 6 mg/kg; conditions: Canis lupus familiaris; Heart; outline: as §5; remark: listed apart in the source
Canis familiaris [28] = assay: Antiarrhythmic property Nonsustained ventricular tachycardia is compared to lidocaine(2) using dose of (3 and 6 mg/kg); type: functional, Canis lupus familiaris, Heart; outline: as §5
Canis familiaris [29] = assay: Antiarrhythmic property Mean blood pressure (drug free) is compared to Lidocaine using doses(3 and 6 mg/kg).; type: functional, Canis lupus familiaris; outline: as §5
Canis familiaris [30] = assay: Antiarrhythmic property Heart rate (post drug) is compared to Lidocaine using doses(3 and 6 mg/kg). system.; type: functional, Canis lupus familiaris; outline: as §5
Canis familiaris [31] = assay: Antiarrhythmic property Mean blood pressure(post drug) is compared to Lidocaine using doses(3 and 6 mg/kg); type: functional, Canis lupus familiaris; outline: as §5
Canis familiaris [32] = assay: as §4; type: functional, organism-based; design: dose 6 mg/kg; conditions: Canis lupus familiaris; Heart; outline: as §5; remark: listed apart in the source
Canis familiaris [33] = assay: Antiarrhythmic property compared to lidocaine(2) using doses(3 and 6 mg/kg). Time required for the ventricular myocardium to undergo depolarization and repolarization (drug free); No effect; type: functional, organism-based; design: dose 6 mg/kg; conditions: Canis lupus familiaris; outline: as §1
Canis familiaris [34] = assay: Antiarrhythmic property ventricular effective refractory period(drug free) is compared to lidocaine(2) using doses(3 and 6 mg/kg); No effect; type: functional, organism-based; design: dose 6 mg/kg; conditions: Canis lupus familiaris; Heart; outline: as §5

For `CC(C)N1CC2CC(CN(C(=O)c3ccc(NS(C)(=O)=O)cc3)C2)C1`, the HV interval (Canis familiaris [1]) was “inactive”, the HV interval (Canis familiaris [2]) was “inactive” and the OT interval (Canis familiaris [3]) was “inactive”. The AH interval (Canis familiaris [4]) was “inactive”, the NE (Canis familiaris [4]) was “inactive” and the AH interval (Canis familiaris [5]) was “inactive”. The VERP (Canis familiaris [6]) was “inactive”, the OT (Canis familiaris [7]) was “inactive” and the OT (Canis familiaris [8]) was “inactive”. The HV interval (Canis familiaris [9]) was “inactive”, the HV interval (Canis familiaris [10]) was “inactive” and the VERP (Canis familiaris [10]) was “inactive”. For the same compound, the OT interval (Canis familiaris [11]) was “inactive”.

With `CCN(CC)CC(=O)Nc1c(C)cccc1C` [LIDOCAINE] the MBP (Canis familiaris [12]) was 84 mmHg, the HV interval (Canis familiaris [13]) was “inactive” and the VERP (Canis familiaris [14]) was 142 ms. For the same compound, the HR (Canis familiaris [15]) was “inactive”, the AH interval (Canis familiaris [4]) was “inactive” and the QT interval (Canis familiaris [16]) was “inactive”. For the same compound, the MBP (Canis familiaris [17]) was 105 mmHg, the AH interval (Canis familiaris [18]) was “inactive” and the HV interval (Canis familiaris [19]) was “inactive”. For the same compound, the VERP (Canis familiaris [20]) was 167 ms, the QT interval (Canis familiaris [21]) was “inactive” and the HR (Canis familiaris [22]) was “inactive”.

For `c1ccc(CN2CC3CN(CC4CC4)CC(C2)C32SCCS2)cc1`, the HV interval (Canis familiaris [23]) was “inactive”, the VERP (Canis familiaris [24]) was “inactive” and the HR (Canis familiaris [25]) was 148 beats min-1. For the same compound, the QT (Canis familiaris [26]) was “inactive”, the AH interval (Canis familiaris [27]) was “inactive” and the NSVT (Canis familiaris [28]) was 3 mg/kg. The HV interval (Canis familiaris [13]) was “inactive”, the MBP (Canis familiaris [29]) was 105 mmHg and the HR (Canis familiaris [30]) was 148 beats min-1. For the same compound, the MBP (Canis familiaris [31]) was 105 mmHg, the AH interval (Canis familiaris [32]) was “inactive” and the QT (Canis familiaris [33]) was “inactive”. For the same compound, the VERP (Canis familiaris [34]) was “inactive”.

— ChEMBL document CHEMBL1129356, “Novel 3,7-diheterabicyclo[3.3.1]nonanes that possess predominant class III antiarrhythmic activity in 1-4 day post infarction dog models: X-ray diffraction analysis of 3-[4-(1H-imidazol-1-yl)benzoyl]-7-isopropyl-3,7-diazabicyclo[3.3.1]nona ne dihydroperchlorate” (1996)
